Laboratory results reported in publication PMC8929358 (Pharmacology Research & Perspectives, 2021).
“Also recorded” adds a separate entry of the source. Read-outs that look alike come from different tables or passages of the source. Each block holds one molecule with its values, some of them ahead of it.

Columns and labels:
[1] = format: in vivo, rat; details: oral 100 mg/kg; for Feces, % of administered dose: feces pools 0–48 h
How it was run: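 In Sprague Dawley rats given 100 mg/kg [14C]-labelled compound (100 μCi/kg) orally in 0.2% HPMC, heparinized blood was taken by cardiac puncture at 2–168 h. Plasma was precipitated with MeOH/ACN (50:50), dried under N2 and reconstituted. Urine (0–6, 6–24 h) and feces (0–12, 12–24, 24–48 h) were pooled and stored at −80°C. Analysis used accurate-mass LC-MS with offline radiodetection.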

[2] = format: in vivo, rat; details: plasma; for Tmax: median (range)
[3] = biological target: T1, rat soluble COMT (Rattus norvegicus, UniProt P22734); experiment: COMT activity; format: biochemical; details: for Effect upon COMT activity: up to 3000 nM
T1 sequence (P22734 1-221 isoform P22734-2): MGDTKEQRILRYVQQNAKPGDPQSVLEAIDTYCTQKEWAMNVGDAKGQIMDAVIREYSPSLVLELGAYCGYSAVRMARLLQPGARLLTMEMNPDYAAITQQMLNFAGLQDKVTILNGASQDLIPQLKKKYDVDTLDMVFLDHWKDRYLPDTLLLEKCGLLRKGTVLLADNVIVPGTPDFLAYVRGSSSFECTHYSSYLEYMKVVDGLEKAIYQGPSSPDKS

[4] = system: HLS9, HIS9, and SULT1A1; experiment: Inhibition of opicapone sulfation, result in words for all enzyme sources; format: biochemical, human; details: acetaminophen 1–500 μM; quercetin and 2,6-dichloro-4-nitrophenol 0.05–100 μM
[5] = rat, po, 1 g/kg, t max, oral 1 g/kg opicapone

SMILES: Cc1nc(Cl)c(-c2noc(-c3cc(O)c(O)c([N+](=O)[O-])c3)n2)c(C)c1Cl [BIA 9‐1079, 5-(3-(2,5-dichloro-4,6-dimethylpyridin-3-yl)-1,2,4-oxadiazol-5-yl)-3-nitrobenzene-1,2-diol]
Feces, % of administered dose ([1]; ND = not detected, 100 mg/kg): 1.14% | Detectable in the circulation up to (time post-dose) ([1]; plasma): 8 h | AUC(0-t) ([2]; rat, po, 1 g/kg): 4080 ng·h/mL | Cmax ([2]; rat, po, 1 g/kg): 381 ng/mL | Tmax [2, 5]: 4 h | IC50 [3]: 128 nM | Effect upon COMT activity [3]: active in inhibiting the enzyme

SMILES: COc1cc(-c2nc(-c3c(C)c(Cl)c(C)[n+]([O-])c3Cl)no2)cc([N+](=O)[O-])c1O [BIA 9‐1100, 2,5-dichloro-3-(5-(4-hydroxy-3-methoxy-5-nitrophenyl)-1,2,4-oxadiazol-3-yl)-4,6-dimethylpyridine 1-oxide]
AUC(0-t) ([2]; rat, po, 1 g/kg): 7920 ng·h/mL | Cmax ([2]; rat, po, 1 g/kg): 1420 ng/mL | Tmax [2, 5]: 1.5 h | Effect upon COMT activity [3]: no modulatory effect

SMILES: COc1c(O)cc(-c2nc(-c3c(C)c(Cl)c(C)[n+]([O-])c3Cl)no2)cc1[N+](=O)[O-] [BIA 9‐1104, 2,5-dichloro-3-(5-(3-hydroxy-4-methoxy-5-nitrophenyl)-1,2,4-oxadiazol-3-yl)-4,6-dimethylpyridine 1-oxide]
IC50 [3]: 429 nM | Effect upon COMT activity [3]: active in inhibiting the enzyme; also recorded: endowed with activity in inhibiting COMT

SMILES: Cc1nc(Cl)c(-c2noc(-c3cc(OS(=O)(=O)O)c(O)c([N+](=O)[O-])c3)n2)c(C)c1Cl.c1ccncc1 [BIA 9‐1105, pyridinium 5-(3-(2,5-dichloro-4,6-dimethylpyridin-3-yl)-1,2,4-oxadiazol-5-yl)-2-hydroxy-3-nitrophenyl sulfate]
C max ([2]; oral 1 g/kg opicapone, mean (SD)): 58.2 (32.6) ng/ml | AUC0–t ([2]; oral 1 g/kg opicapone, mean (SD), sampling to 48 h): 1322.5 (503.5) ng.h/ml | Tmax ([2]; oral 1 g/kg opicapone): 16 (8–24) h

SMILES: Cc1c(Cl)c(C)[n+]([O-])c(Cl)c1-c1noc(-c2cc(O[C@@H]3O[C@H](C(=O)O)[C@@H](O)[C@H](O)[C@H]3O)c(O)c([N+](=O)[O-])c2)n1 [BIA 9‐1106, 3-(5-(3-((2S,3R,4S,5S,6S)-6-carboxy-3,4,5-trihydroxytetrahydro-2H-pyran-2-yloxy)-4-hydroxy-5-nitrophenyl)-1,2,4-oxadiazol-3-yl)-2,5-dichloro-4,6-dimethylpyridine 1-oxide]
Urine, % of administered dose ([1]; urine pools 0–24 h, ND = not detected): 0.85% | Cmax ([2]; rat, po, 1 g/kg): 4290 ng/mL

SMILES: Cc1nc(Cl)c(-c2noc(-c3cc(O[C@@H]4O[C@H](C(=O)O)[C@@H](O)[C@H](O)[C@H]4O)c(O)c([N+](=O)[O-])c3)n2)c(C)c1Cl [BIA 9‐1107, (2S,3S,4S,5R,6S)-6-(5-(3-(2,5-dichloro-4,6-dimethylpyridin-3-yl)-1,2,4-oxadiazol-5-yl)-2-hydroxy-3-nitrophenoxy)-3,4,5-trihydroxy-tetrahydro-2H-pyran-2-carboxylic acid]
Amount detected in circulation ([2]; oral 1 g/kg opicapone): only traceable amounts

SMILES: O=[N+]([O-])c1cc(Cl)c(O)c(Cl)c1 [DCNP, 2,6‐dichloro‐4‐nitrophenol]
Inhibition of the sulfate conjugation of opicapone [4]: completely inhibited

Results, then the molecule that gave them:

Feces, % of administered dose ([1]; ND = not detected): 1.87%
SMILES: Nc1cc(C(=O)O)cc(O)c1O [BIA 9‐3721, 3-amino-4,5-dihydroxybenzoic acid]

Effect upon COMT activity [3]: no modulatory effect
SMILES: CC(=O)Nc1cc(C(=O)O)cc(O)c1O [BIA 9‐3752, 3-acetamido-4,5-dihydroxybenzoic acid]

Inhibition of the sulfate conjugation of opicapone [4]: completely inhibited
SMILES: O=c1c(O)c(-c2ccc(O)c(O)c2)oc2cc(O)cc(O)c12 [Quercetin, quercetin]

Inhibition of the sulfate conjugation of opicapone [4]: No inhibition
SMILES: CC(=O)Nc1ccc(O)cc1 [acetaminophen]
